Read-outs that look alike come from different tables or passages of the source.
Tests used:
P. falciparum IspC [1] = molecular target: T1, P. falciparum IspC (Plasmodium falciparum, UniProt O96693); assay: P. falciparum IspC inhibition assay; format: biochemical
T1 sequence (O96693 73-488): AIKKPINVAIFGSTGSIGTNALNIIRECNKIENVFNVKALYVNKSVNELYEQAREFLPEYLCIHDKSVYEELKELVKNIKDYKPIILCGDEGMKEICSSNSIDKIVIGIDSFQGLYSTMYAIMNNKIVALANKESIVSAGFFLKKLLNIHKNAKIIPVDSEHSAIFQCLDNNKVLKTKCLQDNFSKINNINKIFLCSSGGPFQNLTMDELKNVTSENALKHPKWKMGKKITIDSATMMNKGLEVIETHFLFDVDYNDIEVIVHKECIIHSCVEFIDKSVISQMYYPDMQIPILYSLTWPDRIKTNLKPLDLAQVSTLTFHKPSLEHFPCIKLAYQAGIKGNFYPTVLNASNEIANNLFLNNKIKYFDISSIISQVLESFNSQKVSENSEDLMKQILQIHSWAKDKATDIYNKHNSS
Procedure, shortened: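 His6-tagged recombinant enzyme (E. coli Rosetta2(DE3), TALON-purified), 0.86 μM in 100 mM Tris pH 7.8, 25 mM MgCl2. Preincubated 10 min at 37 °C with inhibitor, then 150 μM NADPH added for 5 min. Reaction started with 144 μM DXP and A340 followed at 37 °C. IC50 from nonlinear sigmoidal fit of fractional activity versus inhibitor concentration; duplicate.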

P. falciparum IspC [2] = molecular target: T1, P. falciparum IspC; assay: Mechanism of inhibition; format: biochemical; details: for mode of inhibition with respect to DXP / mode of inhibition with respect to NADPH: Lineweaver-Burk plots; for mode of inhibition with respect to DXP: DXP varied 50-400 μM, NADPH 150 μM; for mode of inhibition with respect to NADPH: NADPH varied 6-30 μM, DXP 144 μM
Procedure, shortened: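 N-terminal His6-tagged recombinant enzyme, expressed in E. coli Rosetta2(DE3) and purified by TALON affinity chromatography. […] NADPH oxidation read at 340 nm. Mode taken from Lineweaver–Burk linear fits, Ki from secondary plots; at least triplicate.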

[3] = system: Mycobacterium tuberculosis; details: antibacterial activity; cited from earlier work
P. falciparum IspC [4] = molecular target: T1, P. falciparum IspC; details: cited from earlier work
[5] = cited from earlier work

CCCCC(=O)N(O)CCCP(=O)([O-])O.[Na+] [3a, Sodium Hydrogen-3-(N-hydroxypentanamido)propylphosphonate]
IC50 (P. falciparum IspC [1]): 2450 nM
mode of inhibition with respect to DXP (P. falciparum IspC [2]): competitive
mode of inhibition with respect to NADPH (P. falciparum IspC [2]): uncompetitive

O=C(CCc1ccccc1)N(O)C/C=C/P(=O)([O-])O.[Na+] [1b, Sodium Hydrogen [(1E)-3-(N-hydroxy-3-phenylpropanamido)prop-1-en-1-yl]phosphonate]
IC50 (P. falciparum IspC [1]): 1310 nM
mode of inhibition with respect to DXP (P. falciparum IspC [2]): competitive
mode of inhibition with respect to NADPH (P. falciparum IspC [2]): uncompetitive

CC(=O)N(CCCP(=O)([O-])O)OCc1ccc(-c2ccccc2)cc1.[Na+] [3c]
IC50 (P. falciparum IspC [1]): 804 nM
mode of inhibition with respect to DXP (P. falciparum IspC [2]): competitive
mode of inhibition with respect to NADPH (P. falciparum IspC [2]): competitive

O=C(CCCc1ccccc1)N(O)CCCP(=O)([O-])O.[Na+] [4a]
IC50 (P. falciparum IspC [1]): 1340 nM
mode of inhibition with respect to DXP (P. falciparum IspC [2]): competitive
mode of inhibition with respect to NADPH (P. falciparum IspC [2]): uncompetitive

CC(=O)N(O)CCCP(=O)(O)O [2a, FR900098]
MIC [3]: > 500 µg/mL
mode of inhibition with respect to DXP (P. falciparum IspC [4]): competitive
mode of inhibition with respect to NADPH (P. falciparum IspC [4]): uncompetitive
Ki (P. falciparum IspC [2]): 9 nM
mode of inhibition with respect to DXP (P. falciparum IspC [2]): competitive
mode of inhibition with respect to NADPH (P. falciparum IspC [2]): uncompetitive
serum half-life [5]: short

O=CN(O)CCCP(=O)(O)O [1a, fosmidomycin]
mode of inhibition with respect to DXP (P. falciparum IspC [4]): competitive
mode of inhibition with respect to NADPH (P. falciparum IspC [4]): uncompetitive
serum half-life [5]: short

O=C(CCCc1ccccc1)N(O)C/C=C/P(=O)([O-])O.[Na+] [2b, Sodium Hydrogen [(1E)-3-(N-hydroxy-4-phenylbutanamido)prop-1-en-1-yl]phosphonate]
IC50 (P. falciparum IspC [1]): 900 nM
mode of inhibition with respect to DXP (P. falciparum IspC [2]): competitive
mode of inhibition with respect to NADPH (P. falciparum IspC [2]): uncompetitive

CC(=O)N(C/C=C/P(=O)([O-])O)OCc1ccc(-c2ccccc2)cc1.[Na+] [1d]
IC50 (P. falciparum IspC [1]): 5670 nM
Ki relative to DXP, fold higher than that of 3c (P. falciparum IspC [2]; 1d versus 3c): 3 fold
mode of inhibition with respect to DXP (P. falciparum IspC [2]): competitive
mode of inhibition with respect to NADPH (P. falciparum IspC [2]): competitive

Reference: article PMC8552233 (ACS Omega, 2021)
